Each block holds one compound with its values, some of them ahead of it.
Columns and labels:
Rattus norvegicus [1] = assay: (§1) Rat rotation experiments were conducted to evaluate rational behavior of the rats by administering at a dose of […] subcutaneously; format: functional
Rattus norvegicus [2] = assay: (§2) Rat rotation experiments were conducted to evaluate rational behavior of the rats by administering at a dose of […] oral; format: functional
[3] = target: T1, 5-hydroxytryptamine receptor 1A (Rattus norvegicus, UniProt P19327); assay: Binding affinity was evaluated by using [3H]8-OH-DPAT radioligand by using competitive binding assay on 5-hydroxytryptamine 1A receptor
T1 sequence (P19327 whole entry): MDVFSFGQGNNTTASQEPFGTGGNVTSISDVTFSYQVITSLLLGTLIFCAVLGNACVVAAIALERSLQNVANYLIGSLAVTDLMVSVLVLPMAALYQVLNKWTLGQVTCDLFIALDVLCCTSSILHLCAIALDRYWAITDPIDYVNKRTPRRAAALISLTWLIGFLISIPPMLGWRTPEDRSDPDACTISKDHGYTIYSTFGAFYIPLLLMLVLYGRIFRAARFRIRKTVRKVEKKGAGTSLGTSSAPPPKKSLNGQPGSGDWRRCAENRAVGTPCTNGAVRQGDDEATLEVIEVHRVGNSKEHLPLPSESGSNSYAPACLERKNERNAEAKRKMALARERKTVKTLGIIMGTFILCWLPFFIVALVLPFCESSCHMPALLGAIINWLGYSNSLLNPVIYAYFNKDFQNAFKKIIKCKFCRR
Summary of the method: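 Rat anterior cortex membranes, pelleted and preincubated 30 min at 37 °C in 50 mM Tris-HCl pH 7.7, 4 mM CaCl2, 10 μM pargyline. Label [3H]8-OH-DPAT, 800 pM final; nonspecific binding with 10 μM spiroxatrine. Ki derived from IC50 by Cheng-Prusoff; mean with SEM range.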

Rattus norvegicus [4] = assay: as §1; format: functional; remark: listed apart in the source
Rattus norvegicus [5] = assay: as §2; format: functional; remark: listed apart in the source
Rattus norvegicus [6] = assay: as §1; format: functional; remark: listed apart in the source
Rattus norvegicus [7] = assay: Rat rotation experiments were conducted to evaluate rational behavior of the rats by administering at a dose of 0.41 umol/Kg subcutaneously; format: functional
Summary of the method: (§3)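 Rats with unilateral 6-hydroxydopamine lesions of the nigrostriatal bundle. Compound given subcutaneously or orally at the stated dose. Net contralateral rotations counted over 2 h after dosing and reported as mean ± SEM; negative values indicate ipsilateral turning.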

Rattus norvegicus [8] = assay: Rat rotation experiments were conducted to evaluate rational behavior of the rats by administering at a dose of 4.1 umol/kg subcutaneously; format: functional; summary of the method: as §3
Rattus norvegicus [9] = assay: Rat rotation experiments were conducted to evaluate rational behavior of the rats by administering at a dose of 0.2 umol/kg subcutaneously; format: functional; summary of the method: as §3

Structure (SMILES): C=CCNC[C@@H]1OC(C2CCCCC2)Cc2c1ccc(O)c2O (some centres undefined)
- Activity (Rattus norvegicus [1]): 1056

- Ki [3]: > 20 µM
Structure (SMILES): CC(C)(C)C1Cc2c(ccc(O)c2O)[C@H](CN)O1 (some centres undefined)
- Activity (Rattus norvegicus [2]): 176
- Activity (Rattus norvegicus [4]): 671
- Activity (Rattus norvegicus [5]): 689
- Activity (Rattus norvegicus [6]): 661

Structure (SMILES): NC[C@@H]1OC(c2ccccc2)Cc2c1ccc(O)c2O (some centres undefined)
- Activity (Rattus norvegicus [7]): 192
- Activity (Rattus norvegicus [8]): 1554

Structure (SMILES): NC[C@@H]1O[C@H](c2ccccc2)Cc2c1ccc(O)c2O
- Activity (Rattus norvegicus [9]): 348

Source: ChEMBL document CHEMBL1125832, “Synthesis and dopaminergic activity of 3-substituted 1-(aminomethyl)-3,4-dihydro-5,6-dihydroxy-1H-2-benzopyrans: characterization of an auxiliary binding region in the D1 receptor” (J Med Chem, 1991)
